Legend:
[1] = melting temperature; fluorescence melt of hairpins on a sequencing array, two-state fit, raised by 9.35 °C to match UV melts; conditions: sodium 0.088 M
Summary of the method: (§1)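 Library hairpins on a sequenced MiSeq flow cell carried annealed Cy3 and quencher oligos, and their Cy3 fluorescence was imaged in 50 mM Na-HEPES pH 8.0 with 25 mM NaCl, in 2.5 °C steps up to 60 °C. Signals were normalised to Cy3 before quenching and to control constructs. Melting temperature and folding enthalpy were obtained from bootstrapped two-state fits, combined by inverse-variance weighting across four replicates, and the fitted temperatures were then raised by 9.35 °C to match UV melts.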

[2] = folding enthalpy; higher = less favourable; fluorescence melt of hairpins on a sequencing array, two-state fit; conditions: sodium 0.088 M
Summary of the method: as §1

Row | Sequence | Tm [1] [°C] | folding enthalpy [2] [kcal/mol]
1 | GGACACGAAAGTGGATCC ((((((....)))..))) | 40.3 | -15.6
2 | GGACACGGAAACGCGTCC ((((.((....)).)))) | 54.6 | -46.4
3 | GGACACGGAAACGTATCC (((.(((....))).))) | 40.9 | -27.4
4 | GGACACGGAAACGTGTTC (.(((((....))))).) | 54.9 | -24.8
5 | GGACAGGCGAAAGCCTCC (((..(((....)))))) | 31.1 | -9.93
6 | GGACAGGGAAACTTGTCC (((((.(....).))))) | 49 | -37.1
7 | GGACCAGGAAACTGACCC ((..(((....)))..)) | 23.5 | -10.6
8 | GGACCCGAAAGGGATCC ((((((....))).))) | 54.2 | -20.8
9 | GGACCCGAAAGGGGATCC ((((((....)))..))) | 51.4 | -14.8
10 | GGACCCGAAAGGGTATCC ((((((....)))..))) | 38.9 | -11
11 | GGACCCGGAAACAGGTCC (((((.(....).))))) | 49.4 | -39.7
12 | GGACCCGGAAACGGATCC (((.(((....))).))) | 49.8 | -38.5
13 | GGACCCTCGAAAGAGTCC (((..(((....)))))) | 35.9 | -16.3
14 | GGACCGGGAAACCGACCC ((..(((....)))..)) | 31.1 | -18
15 | GGACCGTCGAAAGACTCC (((..(((....)))))) | 30.7 | -12.9
16 | GGACCTCCGAAAGGATCC (((..(((....)))))) | 28.7 | -13.3
17 | GGACCTGGAAACAGATCC (((.(((....))).))) | 40.2 | -28.7
18 | GGACCTGGAAACGGGTCC (((((.(....).))))) | 58.3 | -45
19 | GGACGACCGAAAGGTTCC (((..(((....)))))) | 31.3 | -13.8
20 | GGACGAGCGAAAGCTTCC (((..(((....)))))) | 29.5 | -9.29
21 | GGACGCGAAAGCGAATCC ((((((....)))..))) | 36.5 | -13.5
22 | GGACGCGAAAGCGCTTCC ((((((....)))..))) | 47.5 | -13.2
23 | GGACGCGAAAGCGTGTCC ((((((....)))..))) | 54 | -12.7

Row | Sequence | Tm [1] [°C] | folding enthalpy [2] [kcal/mol]
24 | GGACGCGGAAACGCACCC ((..(((....)))..)) | 33.7 | -10.1
25 | GGACGCGGAAACGTGTCC ((((.((....)).)))) | 62.2 | -43.4
26 | GGACGGGGAAACCTGTCC ((((.((....)).)))) | 56.8 | -44.5
27 | GGACTACGAAAGTACTCC (((.(((....))).))) | 34.9 | -13.3
28 | GGACTACGAAAGTATTCC (((.(((....))).))) | 39.2 | -34.8
29 | GGACTAGGAAACTAGCCC ((.((((....)))).)) | 42.1 | -24.5
30 | GGACTAGGAAACTAGTCC (((((((....))))))) | 61.5 | -44
31 | GGACTAGGAAACTAGTTC (.(((((....))))).) | 41.3 | -31.9
32 | GGACTCGAAAGAGCATCC ((((((....)))..))) | 24.9 | -9.49
33 | GGACTCGAAAGAGGATCC ((((((....)))..))) | 37 | -17.9
34 | GGACTCGAAAGAGGCTCC ((((((....)))..))) | 48.9 | -13.3
35 | GGACTCGAAAGAGTTTCC ((((((....)))..))) | 36.8 | -13.8
36 | GGACTCGGAAACGAATCC (((.(((....))).))) | 40.9 | -26.7
37 | GGACTCGGAAACGGGTCC ((((.((....)).)))) | 57.4 | -36.4
38 | GGACTGAAAAGTCC (((((....))))) | 59.9 | -25.9
39 | GGACTGGAAACAGTCC ((((((....)))))) | 59.8 | -30.2
40 | GGACTGGCGAAAGCCTCC (((..(((....)))))) | 31.6 | -9.14
41 | GGACTGGGAAACCGGTCC ((((.((....)).)))) | 58.6 | -39.9
42 | GGACTGGGAAACTGGTCC ((((..(....)..)))) | 45.5 | -25
43 | GGACTTCGAAAGAATCC (((.(((....)))))) | 35.2 | -21.7
44 | GGACTTCGAAAGAATTCC (((.(((....))).))) | 36.8 | -31.9
45 | GGACTTGGAAACAAGTCC (((((((....))))))) | 64.7 | -51.1
46 | GGACTTGGAAACGAGTCC (((((.(....).))))) | 52.4 | -39.4

Row | Sequence | Tm [1] [°C] | folding enthalpy [2] [kcal/mol]
47 | GGAGAAGGAAACTCCTCC ((((.((....)).)))) | 36 | -22.6
48 | GGAGACGAAAGTCCATCC ((((((....)))..))) | 30.3 | -10.1
49 | GGAGAGCGAAAGCTTTCC (((.(((....))).))) | 53.6 | -31.6
50 | GGAGAGGAAACTCTCC ((((((....)))))) | 56.9 | -35.1
51 | GGAGAGGGAAACCTCTTC (.(((((....))))).) | 45.8 | -21.5
52 | GGAGATCGAAAGATTTCC (((.(((....))).))) | 46.5 | -33
53 | GGAGATTCGAAAGAATCC (((..(((....)))))) | 38.7 | -13.3
54 | GGAGCAGGAAACTGCTCC (((((((....))))))) | 69.1 | -33.4
55 | GGAGCCGAAAGGCCATCC ((((((....)))..))) | 31.6 | -8.68
56 | GGAGCCGAAAGGCCTTCC ((((((....)))..))) | 46.2 | -15.4
57 | GGAGCCGAAAGGCGGTCC ((((((....)))..))) | 48.1 | -9.55
58 | GGAGCCGCGAAAGCGTCC (((..(((....)))))) | 30.7 | -10.9
59 | GGAGCGGGAAACCGTTCC (((.(((....))).))) | 54.9 | -38.4
60 | GGAGCGGGAAACTGCTCC (((((.(....).))))) | 60.9 | -45
61 | GGAGCTCGAAAGAGGTCC (((.(((....))).))) | 65.9 | -37.8
62 | GGAGCTGGAAACGGTTCC (((.(.(....).).))) | 37.6 | -17.5
63 | GGAGGACCGAAAGGTTCC (((..(((....)))))) | 42.9 | -12.6
64 | GGAGGAGCGAAAGCTTCC (((..(((....)))))) | 38.6 | -13.4
65 | GGAGGCGAAAGCCCATCC ((((((....)))..))) | 31.3 | -9.1
66 | GGAGGCGAAAGCCCGTCC ((((((....)))..))) | 39.7 | -8.99
67 | GGAGGCGAAAGCCGCTCC ((((((....)))..))) | 49.2 | -9.69
68 | GGAGGCGAAAGCCTTTCC ((((((....)))..))) | 32.4 | -10.3
69 | GGAGGCGCGAAAGCGTCC (((..(((....)))))) | 47 | -8.65

Row | Sequence | Tm [1] [°C] | folding enthalpy [2] [kcal/mol]
70 | GGAGGGCCGAAAGGCTCC (((..(((....)))))) | 39.4 | -9.45
71 | GGAGGGGAAACCCTCC ((((((....)))))) | 62.8 | -30.9
72 | GGAGGTACGAAAGTATCC (((..(((....)))))) | 32.9 | -13
73 | GGAGGTTCGAAAGAATCC (((..(((....)))))) | 28.9 | -14.4
74 | GGAGTAGGAAACCACTCC (((((.(....).))))) | 42.6 | -28.3
75 | GGAGTAGGAAACTACCCC ((.((((....)))).)) | 35.1 | -24.4
76 | GGAGTCCCGAAAGGGTCC (((..(((....)))))) | 34 | -12.4
77 | GGAGTCGAAAGACACTCC ((((((....)))..))) | 37.5 | -16
78 | GGAGTCGAAAGACCTCC ((((((....))).))) | 50 | -24.5
79 | GGAGTCGAAAGACCTTCC ((((((....)))..))) | 40.6 | -22.5
80 | GGAGTCGAAAGACTATCC ((((((....)))..))) | 32.9 | -13.8
81 | GGAGTCGAAAGACTTCC ((((((....))).))) | 48.7 | -21.2
82 | GGAGTCGAAAGACTTTCC ((((((....)))..))) | 34 | -11.1
83 | GGAGTGAAAACTCC (((((....))))) | 54.8 | -27.2
84 | GGAGTGCCGAAAGGCTCC (((..(((....)))))) | 41.9 | -12.2
85 | GGAGTGCGAAAGCATCC (((.(((....)))))) | 48.2 | -17.1
86 | GGAGTGCGAAAGCATTCC (((.(((....))).))) | 58.1 | -30.4
87 | GGAGTGGGAAACCGCTCC ((((.((....)).)))) | 57.8 | -44.3
88 | GGAGTGGGAAACCGTTCC (((..((....))..))) | 32.3 | -17.8
89 | GGAGTGGGAAACTACTCC (((((.(....).))))) | 49.5 | -24.8
90 | GGAGTTACGAAAGTATCC (((..(((....)))))) | 26.1 | -9.09
91 | GGAGTTGGAAACAACTCC (((((((....))))))) | 65.9 | -45.3

— the array DNA melting data of Ke et al. (doi:10.1101/2024.01.08.574731)
